Data: ChEMBL document CHEMBL1127554, “Design, synthesis, and study of 9-substituted ellipticine and 2-methylellipticinium analogues as potential CNS-selective antitumor agents” (1994)

Tests used:
Tumor Cell line [1] = assay: GI50 was measured In vitro as the ratio of the mean activity for all non-CNS tumor cell lines over the mean activity of the CNS tumor subpanel (eight cell lines); type: functional, Homo sapiens
Outline: (§1)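 Ratio of the mean activity (μM) over all non-CNS tumour cell lines (ca. 40-50 lines) to the mean activity (μM) of the CNS subpanel (eight lines). Activity was taken from PG vs log concentration curves: GI50 at PG +50%, TGI at PG 0%.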

Tumor Cell line [2] = assay: TGI was measured In vitro as the ratio of the mean activity for all non-CNS tumor cell lines over the mean activity of the CNS tumor subpanel (eight cell lines); type: functional, Homo sapiens; outline: as §1
Tumor Cell line [3] = assay: GI50 was given In vitro as +50% percent growth (PG), measured as concentration of compound required to inhibit disease oriented human tumor cell line panels; Value ranges from 0.22-52.48; type: functional
Outline: (§2)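 Human tumour cell line panel; percent growth plotted against log drug concentration to give dose-response curves. GI50 is the concentration giving PG +50%, and TGI the concentration giving PG 0%. Values are mean inhibitory concentrations over the entire panel. PG values at either limit (> or <) are included in the mean.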

Tumor Cell line [4] = assay: LC50 was given In vitro as -50% percent growth (PG), measured as concentration of compound required to inhibit disease oriented human tumor cell line panels; type: functional; conditions: read-out: LC50 (the source's name)
Outline: (§3)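 Human tumor cell line panel tested in vitro. Percent growth (PG) plotted against log drug concentration to give dose-response curves. LC50 is the concentration where PG equals -50%; GI50 and TGI are taken at +50% and 0%. Values are means across the full panel, with values beyond the tested limits (> or <) included in the mean.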

Tumor Cell line [5] = assay: LC50 was given In vitro as -50% percent growth (PG), measured as concentration of compound required to inhibit disease oriented human tumor cell line panels; Value ranges from 7.94->100; type: functional; conditions: read-out: LC50 (the source's name)
Tumor Cell line [6] = assay: GI50 was given In vitro as +50% percent growth (PG), measured as concentration of compound required to inhibit disease oriented human tumor cell line panels; Value ranges from 0.43->100; type: functional
Tumor Cell line [7] = assay: TGI was given In vitro as 0% percent growth (PG), measured as concentration of compound required to inhibit disease oriented human tumor cell line panels; Value ranges from 3.47->100; type: functional
Tumor Cell line [8] = assay: LC50 was given In vitro as -50% percent growth (PG), measured as concentration of compound required to inhibit disease oriented human tumor cell line panels; Value ranges from 5.6->100; type: functional; conditions: read-out: LC50 (the source's name)
Tumor Cell line [9] = assay: TGI was given In vitro as 0% percent growth (PG), measured as concentration of compound required to inhibit disease oriented human tumor cell line panels; Value ranges from 0.65->100; type: functional
Tumor Cell line [10] = assay: GI50 was given In vitro as +50% percent growth (PG), measured as concentration of compound required to inhibit disease oriented human tumor cell line panels; Value ranges from 0.19->100; type: functional
Tumor Cell line [11] = assay: LC50 was given In vitro as -50% percent growth (PG), measured as concentration of compound required to inhibit disease oriented human tumor cell line panels; Value ranges from 8.13->76; type: functional; conditions: read-out: LC50 (the source's name); outline: as §3
Tumor Cell line [12] = assay: TGI was given In vitro as 0% percent growth (PG), measured as concentration of compound required to inhibit disease oriented human tumor cell line panels; Value ranges from 3.24-37.15; type: functional; outline: as §2
Tumor Cell line [13] = assay: GI50 was given In vitro as +50% percent growth (PG), measured as concentration of compound required to inhibit disease oriented human tumor cell line panels; Value ranges from 1.38-15.14; type: functional; outline: as §2
Tumor Cell line [14] = assay: TGI was given In vitro as 0% percent growth (PG), measured as concentration of compound required to inhibit disease oriented human tumor cell line panels; Value ranges from 0.30->100; type: functional
Tumor Cell line [15] = assay: GI50 was given In vitro as +50% percent growth (PG), measured as concentration of compound required to inhibit disease oriented human tumor cell line panels; Value ranges from 0.02->100; type: functional; outline: as §2
Tumor Cell line [16] = assay: LC50 was given In vitro as -50% percent growth (PG), measured as concentration of compound required to inhibit disease oriented human tumor cell line panels; Value ranges from 1.20->100; type: functional; conditions: read-out: LC50 (the source's name)
Tumor Cell line [17] = assay: TGI was given In vitro as 0% percent growth (PG), measured as concentration of compound required to inhibit disease oriented human tumor cell line panels; Value ranges from 0.06->100; type: functional
Tumor Cell line [18] = assay: LC50 was given In vitro as -50% percent growth (PG), measured as concentration of compound required to inhibit disease oriented human tumor cell line panels; Value ranges from 5.25->100; type: functional; conditions: read-out: LC50 (the source's name); outline: as §3
Tumor Cell line [19] = assay: GI50 was given In vitro as +50% percent growth (PG), measured as concentration of compound required to inhibit disease oriented human tumor cell line panels;Value ranges from 0.06->100; type: functional
Tumor Cell line [20] = assay: LC50 was given In vitro as -50% percent growth (PG), measured as concentration of compound required to inhibit disease oriented human tumor cell line panels; Value ranges from 4.68-100; type: functional; conditions: read-out: LC50 (the source's name); outline: as §3
Tumor Cell line [21] = assay: LC50 was measured In vitro as the ratio of the mean activity for all non-CNS tumor cell lines over the mean activity of the CNS tumor subpanel (eight cell lines); type: functional, Homo sapiens
Outline: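 Same PG dose-response panel. LC50 (μM) is averaged separately over the non-CNS lines (ca. 40-50 lines) and the CNS subpanel (eight lines). The ratio is the non-CNS mean divided by the CNS mean.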

Tumor Cell line [22] = assay: LC50 was given In vitro as -50% percent growth (PG), measured as concentration of compound required to inhibit disease oriented human tumor cell line panels; Value ranges from 16.98->100; type: functional; conditions: read-out: LC50 (the source's name); outline: as §3
Tumor Cell line [23] = assay: GI50 was given In vitro as +50% percent growth (PG), measured as concentration of compound required to inhibit disease oriented human tumor cell line panels; Value ranges from 0.060->100; type: functional
Tumor Cell line [24] = assay: LC50 was given In vitro as -50% percent growth (PG), measured as concentration of compound required to inhibit disease oriented human tumor cell line panels; Value ranges from 3.02->100; type: functional; conditions: read-out: LC50 (the source's name)
Tumor Cell line [25] = assay: TGI was given In vitro as 0% percent growth (PG), measured as concentration of compound required to inhibit disease oriented human tumor cell line panels; Value ranges from 0.68->100; type: functional; outline: as §2

CC(=O)[O-].Cc1c2cc[n+](C)cc2c(C)c2c1[nH]c1ccc(OCC(F)(F)F)cc12
GI50 ratio (Tumor Cell line [1]): 12.9 | TGI ratio (Tumor Cell line [2]): 13.7 | GI50 (Tumor Cell line [3]): 3.47 µM | CC50 (Tumor Cell line [4]): > 100 µM

CC(=O)[O-].Cc1c2cc[n+](C)cc2c(C)c2c1[nH]c1ccc(OC(C)C)cc12
CC50 (Tumor Cell line [5]): > 66.1 µM | GI50 (Tumor Cell line [6]): > 3.8 µM | GI50 ratio (Tumor Cell line [1]): 2.99 | TGI ratio (Tumor Cell line [2]): 2.09 | TGI (Tumor Cell line [7]): > 23.4 µM

CC(=O)[O-].CCOc1ccc2[nH]c3c(C)c4cc[n+](C)cc4c(C)c3c2c1
CC50 (Tumor Cell line [8]): > 74.1 µM | TGI (Tumor Cell line [9]): > 19.5 µM | GI50 (Tumor Cell line [10]): > 2.34 µM | GI50 ratio (Tumor Cell line [1]): 5.92 | TGI ratio (Tumor Cell line [2]): 7.08

Cc1c2ccncc2c(C)c2c1[nH]c1ccc(O)c(OCC(F)(F)F)c12
CC50 (Tumor Cell line [11]): > 42.7 µM | TGI (Tumor Cell line [12]): 15.8 µM | GI50 ratio (Tumor Cell line [1]): 1.07 | TGI ratio (Tumor Cell line [2]): 0.98 | GI50 (Tumor Cell line [13]): 5.89 µM

CC(=O)[O-].COc1ccc2[nH]c3c(C)c4cc[n+](C)cc4c(C)c3c2c1
TGI (Tumor Cell line [14]): > 14.8 µM | GI50 ratio (Tumor Cell line [1]): 16.7 | TGI ratio (Tumor Cell line [2]): 33.9 | GI50 (Tumor Cell line [15]): > 1.86 µM | CC50 (Tumor Cell line [16]): > 49 µM

Cc1c2cc[n+](C)cc2c(C)c2c1[nH]c1ccc(OC(C)C)cc12.[I-]
TGI (Tumor Cell line [17]): > 13.2 µM | CC50 (Tumor Cell line [18]): > 58.9 µM | GI50 ratio (Tumor Cell line [1]): 8.35 | TGI ratio (Tumor Cell line [2]): 6.49 | GI50 (Tumor Cell line [19]): > 1.62 µM

CCOc1ccc2[nH]c3c(C)c4ccncc4c(C)c3c2c1
CC50 (Tumor Cell line [20]): > 8.32 µM | LC50 ratio (Tumor Cell line [21]): 1.7 | GI50 ratio (Tumor Cell line [1]): 0.89 | TGI ratio (Tumor Cell line [2]): 1.32

Cc1c2cc[n+](C)cc2c(C)c2c1[nH]c1ccc(Oc3ccccc3)cc12.[I-]
CC50 (Tumor Cell line [22]): > 93.3 µM | GI50 ratio (Tumor Cell line [1]): 3.05 | TGI ratio (Tumor Cell line [2]): 2.06

CCOc1ccc2[nH]c3c(C)c4cc[n+](C)cc4c(C)c3c2c1.[I-]
GI50 (Tumor Cell line [23]): > 1.17 µM | CC50 (Tumor Cell line [24]): > 55 µM | GI50 ratio (Tumor Cell line [1]): 7.9 | TGI ratio (Tumor Cell line [2]): 9.54 | TGI (Tumor Cell line [25]): > 12 µM
